Measured values reported in ChEMBL document CHEMBL4665798, “Novel Human Urate Transporter 1 Inhibitors as Hypouricemic Drug Candidates with Favorable Druggability” (J Med Chem, 2020).
Values belong to the compound of their own block, whether it stands above or below them.

How the values were obtained:
[1] = Half-life in male Kunming mouse at 2 mg/kg, po by LC-MS/MS analysis; type: ADME, organism-based; conditions: in vivo
Summary of the method: (§1)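 Male Kunming mice, ten in total, split into five groups; single oral dose in PEG 400/normal saline (70/30, v/v). Blood taken from submandibular or saphenous vein into K2EDTA tubes at 0.25, 0.5, 1, 2, 4, 8, 24, 48, 72 h. Plasma spun at about 4 °C and kept at -70 °C. Acetonitrile precipitation with dexamethasone internal standard, then LC-MS/MS against plasma standard curves.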

[2] = Sub-acute toxicity in Kunming mouse assessed as hydropic degeneration of hepatocytes at 50 mg/kg, po administered as single dose every other day for 14 days by H and E staining based assay; type: organism-based; conditions: in vivo, 336 h, time 14 day
[3] = MRT (0 to infinity) in male Kunming mouse at 50 mg/kg, po by LC-MS/MS analysis; type: ADME, organism-based; conditions: in vivo; summary of the method: as §1
[4] = Sub-acute toxicity in female Kunming mouse assessed as increase in body weight at 50 mg/kg, po administered once every second day for 14 days; type: organism-based; conditions: in vivo, 336 h, time 14 day
[5] = Cmax in male Kunming mouse at 50 mg/kg, po by LC-MS/MS analysis; type: ADME, organism-based; set-up: route oral, dose 50 mg/kg; conditions: in vivo; summary of the method: as §1
[6] = test system: Mus musculus; assay: Hypouricemic activity in Kunming mouse model of xanthine/potassium oxonate-induced acute hyperuricemia assessed as decrease in serum uric acid level at 2 mg/kg administered 3 hrs prior to xanthine/potassium oxonate and measured after 6 hrs relative to control; type: functional; set-up: scale not given: the % may be the effect or the level left; conditions: time 9 hrs
Summary of the method: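 Male Kunming mice, hyperuricemia induced by intragastric xanthine plus subcutaneous potassium oxonate (0.2 mL each). […] Groups: normal vehicle, untreated model, active control, test. Serum uric acid measured. Decrease ratio = (model SUA − compound SUA)/(model SUA − vehicle SUA).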

[7] = Acute toxicity in female Kunming mouse assessed as change in body weight at 500 mg/kg, ig measured for 1 week; type: organism-based; conditions: in vivo, po, 168 h, time 1 weeks
[8] = Tmax in male Kunming mouse at 50 mg/kg, po by LC-MS/MS analysis; type: ADME, organism-based; conditions: in vivo; summary of the method: as §1
[9] = AUC (0 to infinity) in male Kunming mouse at 50 mg/kg, po by LC-MS/MS analysis; type: ADME, organism-based; set-up: route oral, time infinity, dose 50 mg/kg; conditions: in vivo; summary of the method: as §1
[10] = Sub-acute toxicity in Kunming mouse assessed as ballooning degeneration of liver at 50 mg/kg, po administered as single dose every other day for 14 days by H and E staining based assay; type: organism-based; conditions: in vivo, 336 h, time 14 day
[11] = AUC (0 to infinity) in male Kunming mouse at 2 mg/kg, po by LC-MS/MS analysis; type: ADME, organism-based; set-up: time infinity, route oral, dose 2 mg/kg; conditions: in vivo; summary of the method: as §1
[12] = Tmax in male Kunming mouse at 2 mg/kg, po by LC-MS/MS analysis; type: ADME, organism-based; conditions: in vivo; summary of the method: as §1
[13] = Acute toxicity in male Kunming mouse assessed as change in body weight at 500 mg/kg, ig measured for 1 week; type: organism-based; conditions: in vivo, po, 168 h, time 1 weeks
[14] = organism: Rattus norvegicus; assay: Hypouricemic activity in rat model of xanthine/potassium oxonate-induced acute hyperuricemia assessed as decrease in serum uric acid level relative to control; type: functional; set-up: scale not given: the % may be the effect or the level left
[15] = Acute toxicity in Kunming mouse assessed as induction of abnormal behaviors by measuring anorexia at 500 mg/kg, ig; type: organism-based; conditions: in vivo, po
[16] = AUC (0 to t) in male Kunming mouse at 2 mg/kg, po by LC-MS/MS analysis; type: ADME, organism-based; set-up: dose 2 mg/kg; conditions: in vivo; summary of the method: as §1
[17] = MRT (0 to infinity) in male Kunming mouse at 2 mg/kg, po by LC-MS/MS analysis; type: ADME, organism-based; conditions: in vivo; summary of the method: as §1
[18] = Acute toxicity in Kunming mouse assessed as death at 250 mg/kg, ig measured for 1 week relative to control; type: organism-based; conditions: in vivo, po, 168 h, time 1 weeks
Summary of the method: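 Kunming mice of 10-12 g, 12 per group (6 male, 6 female), fasted 12 h. Single intragastric dose of a suspension in 5% CMC-Na. Deaths, behaviour (lethargy, clonic convulsion, anorexia, ruffled fur) and body weight followed for one week and compared with vehicle controls.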

[19] = Sub-acute toxicity in Kunming mouse assessed as edema in proximal tubule at 50 mg/kg, po administered as single dose every other day for 14 days by H and E staining based assay; type: organism-based; conditions: in vivo, 336 h, time 14 day
Summary of the method: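 Kunming mice, n = 4 per sex, fasted 12 h. Dosed orally on D0, D2, D4, D6, D8, D10 and D12; controls received an equal volume of vehicle. Weighed before each dose. Killed at D14; heart, liver, spleen, lung and kidney taken for haematoxylin and eosin staining.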

[20] = AUC (0 to t) in male Kunming mouse at 50 mg/kg, po by LC-MS/MS analysis; type: ADME, organism-based; set-up: dose 50 mg/kg; conditions: in vivo; summary of the method: as §1
[21] = Sub-acute toxicity in Kunming mouse assessed as hepatocellular condensation of liver at 50 mg/kg, po administered as single dose every other day for 14 days by H and E staining based assay; type: organism-based; conditions: in vivo, 336 h, time 14 day
[22] = Cmax in male Kunming mouse at 2 mg/kg, po by LC-MS/MS analysis; type: ADME, organism-based; set-up: route oral, dose 2 mg/kg; conditions: in vivo; summary of the method: as §1
[23] = Sub-acute toxicity in Kunming mouse assessed as congestion in hepatic central vein at 50 mg/kg, po administered as single dose every other day for 14 days by H and E staining based assay; type: organism-based; conditions: in vivo, 336 h, time 14 day
[24] = Acute toxicity in Kunming mouse assessed as induction of abnormal behaviors by measuring lethargy at 500 mg/kg, ig; type: organism-based; conditions: in vivo, po
[25] = Acute toxicity in Kunming mouse assessed as induction of abnormal behaviors by measuring clonic convulsion at 500 mg/kg, ig; type: organism-based; conditions: in vivo, po
[26] = Half-life in male Kunming mouse at 50 mg/kg, po by LC-MS/MS analysis; type: ADME, organism-based; conditions: in vivo; summary of the method: as §1
[27] = Sub-acute toxicity in male Kunming mouse assessed as increase in body weight at 50 mg/kg, po administered once every second day for 14 days; type: organism-based; conditions: in vivo, 336 h, time 14 day
[28] = biological target: T1, Solute carrier family 22 member 12 (Homo sapiens, UniProt Q96S37); assay: Inhibition of human URAT1 expressed in HEK293T cells assessed as reduction in [14C]uric acid uptake preincubated for 15 mins followed by [14C]uric acid addition by liquid scintillation counting method; type: cell-based
T1 sequence (Q96S37 whole entry): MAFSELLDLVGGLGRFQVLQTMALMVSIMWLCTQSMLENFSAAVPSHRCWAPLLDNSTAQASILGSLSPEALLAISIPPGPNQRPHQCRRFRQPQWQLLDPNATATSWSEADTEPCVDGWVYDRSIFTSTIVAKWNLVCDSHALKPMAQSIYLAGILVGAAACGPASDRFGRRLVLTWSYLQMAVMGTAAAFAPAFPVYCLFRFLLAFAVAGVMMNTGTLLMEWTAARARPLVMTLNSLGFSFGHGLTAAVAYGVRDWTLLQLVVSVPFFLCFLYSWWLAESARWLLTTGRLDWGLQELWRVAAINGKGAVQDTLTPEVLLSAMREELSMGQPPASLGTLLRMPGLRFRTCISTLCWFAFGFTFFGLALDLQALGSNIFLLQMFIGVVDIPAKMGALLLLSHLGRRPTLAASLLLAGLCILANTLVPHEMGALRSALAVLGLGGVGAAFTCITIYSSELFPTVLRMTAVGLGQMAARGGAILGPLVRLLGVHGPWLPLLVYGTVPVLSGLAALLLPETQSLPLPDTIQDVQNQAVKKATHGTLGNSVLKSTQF

[29] = biological target: T2, Solute carrier family 2, facilitated glucose transporter member 9 (Homo sapiens, UniProt Q9NRM0); assay: Inhibition of GLUT9 (unknown origin)
T2 sequence (Q9NRM0 whole entry): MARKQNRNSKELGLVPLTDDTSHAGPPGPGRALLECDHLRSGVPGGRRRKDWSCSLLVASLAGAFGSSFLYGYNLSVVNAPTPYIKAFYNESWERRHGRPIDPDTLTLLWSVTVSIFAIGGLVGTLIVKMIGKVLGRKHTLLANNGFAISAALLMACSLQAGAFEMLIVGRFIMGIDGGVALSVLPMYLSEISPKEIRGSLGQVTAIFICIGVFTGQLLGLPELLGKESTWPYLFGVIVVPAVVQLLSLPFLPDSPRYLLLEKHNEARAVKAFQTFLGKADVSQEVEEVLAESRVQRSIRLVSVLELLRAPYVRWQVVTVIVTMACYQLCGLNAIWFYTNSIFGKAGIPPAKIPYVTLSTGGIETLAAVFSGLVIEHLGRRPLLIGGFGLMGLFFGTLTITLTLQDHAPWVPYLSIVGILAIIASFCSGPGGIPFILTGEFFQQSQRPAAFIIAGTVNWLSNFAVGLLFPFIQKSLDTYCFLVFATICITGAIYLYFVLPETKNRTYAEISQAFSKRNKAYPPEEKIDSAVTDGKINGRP

SMILES: O=C(O)CSc1nnc(Br)n1-c1ccc(C2CC2)c2ccccc12
- half-life [1]: 3.08 h
- Activity [2]: Toxic
- MRT inf [3]: 6.35 h
- Activity [4]: Non-Toxic
- Cmax [5]: 26500 ng/mL
- Activity [6]: 27.06%
- Activity [7]: Non-Toxic
- Tmax [8]: 1 h
- AUC(0-inf) [9]: 145000 ng·h/mL
- Activity [10]: Toxic
- AUC(0-inf) [11]: 7120 ng·h/mL
- Tmax [12]: 0.667 h
- Activity [13]: Non-Toxic
- Activity [14]: 52.99%
- Activity [15]: Non-Toxic
- AUC(0-t) [16]: 7080 ng·h/mL
- MRT inf [17]: 5.09 h
- Activity [18]: Toxic
- Activity [19]: Toxic
- AUC(0-t) [20]: 144000 ng·h/mL
- Activity [21]: Toxic
- Cmax [22]: 1500 ng/mL
- Activity [23]: Toxic
- Activity [24]: Non-Toxic
- Activity [25]: Non-Toxic
- half-life [26]: 7.46 h
- Activity [27]: Non-Toxic

- IC50 [28]: 7.29 µM
- IC50 [29]: 32.2 µM
SMILES: O=C(CSc1nnc(Br)n1-c1ccc(C2CC2)c2ccccc12)NS(=O)(=O)c1ccc(F)cc1F
- Activity [6]: 93.78%

SMILES: O=C(O)C1(Sc2nc3ncccc3n2-c2ccc(C3CC3)c3ccccc23)CCC1
- Activity [6]: 62.18%
- Activity [19]: Toxic
